Assay outcomes deposited in PubChem BioAssay by The Scripps Research Institute Molecular Screening Center.
IDE act = IDE (human) activation, cell-based; HEK cells, FAbeta-B cleavage, fluorescence polarization; 0% vehicle, 100% cell-free pure enzyme wells; P14735; 340,000 compounds, 0.073% hits; activation, % at 5.96 µM;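 active means activation above the mean of all tested compounds plus 3 SD, set per screening campaign, cut at about 17% in these data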
IDE cell inh = cellular human IDE inhibition; P14735; HEK cells, FAbetaB cleavage, fluorescence polarization; inhibition, % at 5.59 µM; 320,000 compounds, 0.41% hits;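 active means percent inhibition above the average of all tested compounds plus 3 SD, set per screening campaign, cut at about 16% in these data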;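 further: IDE supplied by intact live HEK cells; FP after avidin binding of uncleaved biotin substrate so inhibition keeps polarization high; 0% = DMSO wells and 100% = 60 µM reference IDE inhibitor Ii1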
TPT1 inhibitor = C. albicans TPT1 enzyme inhibition. AID 1962. recombinant caTPT1, FP RNA substrate dephosphorylation. inhibition, % at 5 µM. 300,000 compounds, 0.81% hits;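 active means inhibition above the mean of all tested compounds plus 3 SD, set per screening campaign, cut at about 24% in these data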;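 further: plate controls were DMSO alone for no effect and ferristatin control at 100 nM for full effect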
proCasp3 act = activates human procaspase-3; activation, % at 8.5 µM; recombinant procaspase-3 D3A, Ac-DEVD-pNA absorbance 405 nm; P42574; 330,000 compounds, 0.11% hits;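 active means activation above the mean of all tested compounds plus 3 SD, cut at about 21% in these data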;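 further: 0% = DMSO alone and 100% = DMSO wells spiked with extra 5 µM PC-3 D3A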
Target sequence (P42574 whole entry D9A/D28A/D175A): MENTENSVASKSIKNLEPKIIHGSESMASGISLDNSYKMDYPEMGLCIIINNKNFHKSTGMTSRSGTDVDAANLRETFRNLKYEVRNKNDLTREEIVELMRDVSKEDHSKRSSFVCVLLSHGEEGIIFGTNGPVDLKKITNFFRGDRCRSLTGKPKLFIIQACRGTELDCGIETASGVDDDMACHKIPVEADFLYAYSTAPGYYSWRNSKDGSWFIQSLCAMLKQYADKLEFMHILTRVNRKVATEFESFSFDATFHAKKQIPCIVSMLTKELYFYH
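Test system: Procaspase-3 D3A mutant; medium: Zinc-free HEPES/NaCl buffer with 0.01% Triton X-100 at pH 7.4; reagent: DEVD-pNA substrate; doses: one concentration, 8.5 µM nominal, 0.8% DMSO; times: 1 h preincubation plus 2 h reaction at 25 °C; signal: Epi-absorbance at 405 nm of released p-nitroaniline, 0 and 120 min; replicates: singlicate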
proCasp7 act = counter-screen: procaspase-7 (human) activation | P55210 | recombinant procaspase-7, Ac-DEVD-pNA absorbance 405 nm; D23A/D198A/D206A triple mutant, cannot self-cleave; scale: DMSO 0, 5 µM enzyme 100 | activation, % at 8.5 µM | 330,000 compounds, 0.093% hits;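 active means percent activation above the screen-wide mean plus 3 SD, cut at about 25% in these data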
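Replicates: singlicate. Assay system: Procaspase-7 triple mutant (PC-7 D3A). Signal: 405 nm absorbance of p-nitroaniline. Times: 1 h preincubation, 2 h reaction. Buffer or medium: Zinc-free HEPES pH 7.4 with 300 mM NaCl, 0.01% Triton X-100. Also added: DEVD-pNA substrate. Benchmarks: DMSO wells as 0%, DMSO with 5 µM added PC-7 as 100%.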
TPT1 inh confirm = TPT1 (C. albicans) inhibition, confirmation; shares compounds with TPT1 inhibitor; recombinant caTPT1, fluorescence polarization, RNase T1 coupled; inhibition, % at 5 µM; 2,400 compounds, 74% hits;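 active means inhibition above the primary screen limit, the mean inhibition of all tested compounds plus 3 SD, cut at about 25% in these data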
RNase T1 counter = blocks Aspergillus oryzae RNase T1, a TPT1 counter-screen. shares compounds with TPT1 inhibitor. RNase T1 cleavage, fluorescence polarization, 1536-well. inhibition, % at 5 µM. 2,400 compounds, 83% hits;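 active means inhibition above the solvent-only control well mean plus 3 SD, limit set per screening run, cut at about 23% in these data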;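 further: plate controls were DMSO wells with enzyme for no effect and wells without RNase T1 for full effect; inhibitors block cleavage so intact labeled substrate keeps polarization high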
Target sequence (P00651 whole entry, looked up): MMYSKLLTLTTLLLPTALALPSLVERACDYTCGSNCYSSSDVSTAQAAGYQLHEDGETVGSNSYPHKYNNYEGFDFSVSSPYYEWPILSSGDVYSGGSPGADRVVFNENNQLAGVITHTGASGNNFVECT
IDE cell inh cf = confirmation of human insulin-degrading enzyme inhibitors in cells; inhibition, % at 5.59 µM; AID 435028; 1,200 compounds, 51% hits; HEK cells, FAbetaB cleavage, fluorescence polarization; shares compounds with IDE cell inh;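 active means mean inhibition across triplicate wells above the cutoff set by the earlier primary insulin-degrading enzyme screen, cut at about 16% in these data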;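 further: 0% = DMSO wells and 100% = 60 µM reference IDE inhibitor Ii1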
HEK293 tox = HEK cell cytotoxicity, counter-screen for IDE inhibitors. shares compounds with IDE cell inh. HEK293 cytotoxicity, ATP luminescence. inhibition, % at 5.59 µM. 1,200 compounds, 28% hits. AID 449730; in the data active means inhibition above about 22%;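 further: 0% = vehicle wells and 100% = reference cytotoxic drug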
Active calls of the source: *; . = no result given. Most compounds without a hit are left out; they make up all but 1.2% or so of the library.

SMILES	IDE act	IDE cell inh	TPT1 inhibitor	proCasp3 act	proCasp7 act	TPT1 inh confirm	RNase T1 counter	IDE cell inh cf	HEK293 tox
CC1=NN(c2ccccc2)C(=O)/C1=C/C=C/C=C/N(C)C	-13	18*	124*	-18	-15	94*	102*	11	27*
CCOC(=O)/C(=C\C=C1/Sc2ccccc2N1CC)C(C)=O	-103	123*	186*	-23	-26	196*	176*	156*	23*
CCC(=O)Nc1nn(C)c2nc3c(C)cccc3cc12	4	5	-4	-3	3	.	.	.	.
COC(=O)CN1C(=S)N(c2ccc(OC)cc2)C(=O)/C1=C/c1ccc(OC)cc1	2	-2	-1	8	0	.	.	.	.
CC(C)(C)c1ccc(/C=C2\SC(=O)N(CCNC(=O)c3cccc(S(=O)(=O)N4CCOCC4)c3)C2=O)cc1	1	0	-2	-1	7	.	.	.	.
CCOC(=O)c1ccc2c(c1)n(CC)c(/C=C/N(C)c1ccccc1)[n+]2CC	2	-3	1	5	-9	.	.	.	.
C#CCOCCOCCOCCNc1nc(N2CCN(C(=O)CCCCCCCCCCNC(=O)[C@H]([C@@H](C)CC)n3cc(CCCCN=C(N)N)nn3)CC2)nc(N2CCN(C(=O)CCCCCCCCCCNC(=O)[C@H](CCCCN)n3cc(C[C@@H](C)CC)nn3)CC2)n1	.	-6	0	-8	6	.	.	.	.
Cc1ccc2nc(/C(C#N)=C/c3ccc(O)c(O)c3)[nH]c2c1	-62	84*	56*	-17	-33	77*	84*	111*	15
CCN(CC)c1ccc(/C=C2\C(=O)c3ccc(C(=O)O)cc3C2=O)cc1	-106	141*	143*	-5	-1	122*	116*	26*	12
CC(C)CC[n+]1ccccc1/C=C/c1ccc(N(C)C)cc1	-12	37*	44*	-4	-8	49*	58*	69*	101*
CCN(C(=O)c1ccco1)C1C2CC3CC(C2)CC1C3 (stereo not drawn)	1	-3	4	2	-5	.	.	.	.
CCOc1ccc(S(=O)(=O)Nc2nc3ccccc3nc2Nc2ccc(N3CCOCC3)cc2)cc1	2	5	28*	1	0	10	17	.	.
CCOC(=O)c1c(C)[nH]c(C(=O)COC(=O)CNC(=O)c2ccccc2Cl)c1C	2	17*	-1	3	5	.	.	1	13
COc1cc2nc(/C=C/c3ccc(N(C)C)cc3)sc2cc1SC	-47	70*	155*	-48	-29	153*	138*	51*	13
O=C(O)c1cccc(-c2ccc(/C=N/n3cnc4sc5c(c4c3=O)CCCC5)o2)c1	.	0	0	-3	7	.	.	.	.
CC1CC(C)CN(S(=O)(=O)N2CCC(C(=O)NCCc3ccccc3)CC2)C1 (stereo not drawn)	0	0	-6	-2	2	.	.	.	.
Nc1c(C(=O)Nc2nc3ccccc3s2)sc2nc(-c3cccs3)ccc12	-22	29*	30*	-11	-13	27*	38*	37*	81*
Cc1ccc(N=Cc2sc(O)c3ccccc23)cc1	-24	36*	142*	-25	-31	111*	109*	57*	11
Cn1cc(/C=C/c2cc[n+](C)cc2)c2cc(F)ccc21	-25	31*	40*	-2	-11	49*	56*	75*	77*
N#CC1=C(N)Oc2cc(N)ccc2C1c1ccc(F)cc1 (stereo not drawn)	2	2	1	-10	-19	.	.	.	.
Nc1nnc(CSCc2cccc(Br)c2)s1	4	-7	3	-4	-6	.	.	.	.
CSC1=NSC2=NC(=O)/C(=C\c3coc4ccccc4c3=O)C(=N)N12	-63	43*	62*	-6	-16	61*	65*	46*	6
O=C1CCCC2=C1C(c1ccc(Br)cc1)c1c([nH]c(=S)[nH]c1=O)N2 (stereo not drawn)	-16	12	-2	-11	-1	.	.	.	.
OC1COCOC1C(O)C1OCOCC1O (stereo not drawn)	3	.	.	.	.	.	.	.	.
CCOc1cc(/C=C2/SC(=S)N(CC3CCCO3)C2=O)ccc1O (stereo not drawn)	-74	35*	30*	-2	-15	35*	47*	123*	24*
SMILES	IDE act	IDE cell inh	TPT1 inhibitor	proCasp3 act	proCasp7 act	TPT1 inh confirm	RNase T1 counter	IDE cell inh cf	HEK293 tox
COc1ccc(C2C(C(C)=O)=C(C)N=c3s/c(=C\c4cc(C)n(C)c4C)c(=O)n32)c(OC)c1 (stereo not drawn)	-39	116*	132*	-2	-11	134*	127*	26*	10
CC(C)CSC1=NSC2=NC(=O)/C(=C\c3coc4ccccc4c3=O)C(=N)N12	-128	63*	43*	-9	-2	10	26*	106*	8
CN(C)c1ccc(/C=C(/C#N)C(=O)NCc2ccccc2)o1	-126	97*	177*	-6	2	192*	176*	122*	9
Cc1[nH]nc2c1C(Cc1ccccc1)C(C#N)=C(N)O2 (stereo not drawn)	0	8	-4	7	0	.	.	.	.
N=C1/C(=C\c2coc3ccccc3c2=O)C(=O)N=C2SC(c3ccncc3)=NN12	-35	42*	79*	-9	-8	71*	84*	20*	6
CCc1ccc(Nc2n[n+](-c3ccccc3)c(-c3ccc(N(CC)CC)cc3)s2)cc1	-8	19*	105*	-18	-18	115*	112*	23*	58*
CC1CC(C)(C)NC(=S)N1CCCC(=O)NCCc1ccc(Cl)cc1 (stereo not drawn)	1	-9	0	4	-3	.	.	.	.
CCn1nc(C)c(CNC(=O)c2cc(COc3ccccc3SC)on2)c1C	-7	-2	-1	-2	2	.	.	.	.
CCO[C@H]1OC(C(=O)NCc2nc3ccccc3[nH]2)=C[C@@H](c2ccc3c(c2)OCO3)[C@@H]1CCCO	-2	1	1	2	-2	.	.	.	.
Cc1n[nH]c(C)c1N1C(=O)c2cccc3c(N4CCCCCC4)ccc(c23)C1=O	-67	122*	-7	-5	-4	.	.	26*	10
Clc1ccc(-c2ccc(-c3nn4c(-c5ccco5)nnc4s3)o2)cc1	-4	0	6	-4	-16	.	.	.	.
COc1ccc(/C=c2\s/c(=C/C(=O)c3ccc(C)cc3)[nH]c2=O)cc1OC	-98	79*	103*	-5	-17	117*	115*	78*	7
CCOC(=O)[C@H]1[C@H]2COc3ccccc3[C@@H]2N2C(=O)CN(Cc3ccc(C)cc3)C(=O)[C@@]12C	2	4	.	8	4	.	.	.	.
